What was measured:
[1] = Metabolic stability in hamster liver microsomes assessed as parent compound remaining at 1 uM after 1 hr; assay type: ADME, microsome; conditions: read-out: Stability
[2] = tested on: Liver; assay: Metabolic stability in human liver microsomes assessed as parent compound remaining at 0.5 uM after 0.5 hr; assay type: ADME, microsome
[3] = tested on: Liver; assay: Metabolic stability in CD-1 mouse liver microsomes assessed as parent compound remaining at 0.5 uM after 0.5 hr; assay type: ADME, microsome
[4] = Metabolic stability in hamster liver microsomes assessed as parent compound remaining at 0.5 uM after 0.5 hr; assay type: ADME, microsome; conditions: read-out: Stability
[5] = tested on: Liver; assay: Metabolic stability in human liver microsomes assessed as parent compound remaining at 1 uM after 1 hr; assay type: ADME, microsome
[6] = tested on: Liver; assay: Metabolic stability in CD-1 mouse liver microsomes assessed as parent compound remaining at 1 uM after 1 hr; assay type: ADME, microsome
[7] = AUClast in golden Syrian hamster at 40 mg/kg, po after 24 to 48 hrs by LC-MS/MS analysis; assay type: ADME, organism-based, Mesocricetus auratus; conditions: in vivo
Summary of the method: (§1)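 Fasted female golden Syrian hamsters. IV dose was 2 mg/kg as a solution in 20% NMP and 40% PEG-400 in citrate buffer (pH 3). Oral dosing at 40–50 mg/kg used PEG-400 as vehicle. Plasma was quantified by LC–MS/MS. AUClast was taken to the last time point (24 or 48 h).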

[8] = Half life in golden Syrian hamster at 2 mg/kg, iv by LC-MS/MS analysis; assay type: ADME, organism-based, Mesocricetus auratus; conditions: in vivo; summary of the method: as §1
[9] = Tmax in golden Syrian hamster at 40 mg/kg, po by LC-MS/MS analysis; assay type: ADME, organism-based, Mesocricetus auratus; conditions: in vivo
[10] = Half life in golden Syrian hamster at 40 mg/kg, po by LC-MS/MS analysis; assay type: ADME, organism-based, Mesocricetus auratus; conditions: in vivo
[11] = AUClast in golden Syrian hamster at 2 mg/kg, iv after 24 to 48 hrs by LC-MS/MS analysis; assay type: ADME, organism-based, Mesocricetus auratus; conditions: in vivo; summary of the method: as §1
[12] = Clearance in golden Syrian hamster at 2 mg/kg, iv by LC-MS/MS analysis; assay type: ADME, organism-based, Mesocricetus auratus; conditions: in vivo
[13] = Volume of distribution at steady state in golden Syrian hamster at 2 mg/kg, iv by LC-MS/MS analysis; assay type: ADME, organism-based, Mesocricetus auratus; conditions: in vivo, read-out: Vdss
Summary of the method: (§2)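 Fasted female golden Syrian hamsters given 2 mg/kg iv as a solution in 20% NMP and 40% PEG-400 in citrate buffer pH 3. Plasma concentrations determined by LC–MS/MS to derive PK parameters.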

[14] = Cmax in golden Syrian hamster at 40 mg/kg, po by LC-MS/MS analysis; assay type: ADME, organism-based, Mesocricetus auratus; set-up: dose 40 mg/kg, route oral; conditions: in vivo; summary of the method: as §1
[15] = Initial concentration in golden Syrian hamster at 2 mg/kg, iv by LC-MS/MS analysis; assay type: ADME, organism-based, Mesocricetus auratus; conditions: in vivo; summary of the method: as §2
[16] = tested on: Syrian golden hamster; assay: Oral bioavailability in golden Syrian hamster at 40 mg/kg by LC-MS/MS analysis; assay type: ADME, organism-based, Mesocricetus auratus; conditions: in vivo
[17] = tested on: Mus musculus; assay: Cmax in Swiss albino mouse at 40 mg/kg, po by LC-MS/MS analysis; assay type: ADME, organism-based; set-up: dose 40 mg/kg, route oral; conditions: in vivo
[18] = tested on: Mus musculus; assay: AUClast in Swiss albino mouse at 40 mg/kg, po after 24 to 48 hrs by LC-MS/MS analysis; assay type: ADME, organism-based; conditions: in vivo
[19] = Half life in Swiss albino mouse at 40 mg/kg, po by LC-MS/MS analysis; assay type: ADME, organism-based; conditions: in vivo
[20] = tested on: Mus musculus; assay: Tmax in Swiss albino mouse at 40 mg/kg, po by LC-MS/MS analysis; assay type: ADME, organism-based; conditions: in vivo

| SMILES | remaining at 1 h, 1 µM [1] | Stability [2] | Stability [3] | remaining at 0.5 h, 0.5 µM [4] | Stability [5] | Stability [6] | also measured |
| --- | --- | --- | --- | --- | --- | --- | --- |
| O=C(N[C@H]1COc2nc([N+](=O)[O-])cn2C1)c1cccc(OC(F)(F)F)c1 | 59% |  |  |  |  |  |  |
| O=[N+]([O-])c1cn2c(n1)OC[C@H](OCc1cccc(-c3ccc(OC(F)(F)F)cc3)n1)C2 |  | 68% | 68% | 31% |  |  |  |
| O=[N+]([O-])c1cn2c(n1)OC[C@H](Oc1ccc(-c3ccc(OC(F)(F)F)cc3)nc1)C2 |  |  |  |  | 40% | 35% |  |
| O=[N+]([O-])c1cn2c(n1)OC[C@@H](OCc1cccc(-c3ccc(OC(F)(F)F)cc3)n1)C2 |  | 75% | 78% | 31% |  |  |  |
| O=[N+]([O-])c1cn2c(n1)OC[C@H](OCc1ccc(-c3ccc(OC(F)(F)F)cc3F)nc1)C2 | 9.2% |  |  |  | 37% | 41% | AUC(0-t) [7]: 46.5 µg·h/mL; half-life [8]: 5.3 h; Tmax [9]: 3.3 h; half-life [10]: 5.8 h; AUC(0-t) [11]: 3.69 µg·h/mL; clearance [12]: 0.528 L/h/kg; Vd [13]: 3.2 L/kg; Cmax [14]: 4.7 µg/mL |
| O=[N+]([O-])c1cn2c(n1)OC[C@@H](OCc1cccc(-c3ccc(F)cc3)n1)C2 |  | 96% | 74% |  |  |  |  |
| O=[N+]([O-])c1cn2c(n1)OC[C@H](OCc1ccc(-c3ccc(OC(F)F)cc3)cn1)C2 | 11% | 71% | 86% | 45% | 49% | 56% |  |
| O=[N+]([O-])c1cn2c(n1)OC[C@H](OCc1ccc(OC(F)(F)F)cc1)C2 |  |  |  | 31% |  | 86% |  |
| O=C(Nc1ccccc1OC(F)(F)F)N[C@@H]1COc2nc([N+](=O)[O-])cn2C1 |  | 74% | 43% | 64% |  |  |  |
| O=[N+]([O-])c1cn2c(n1)OC[C@H](NCc1ccc(OC(F)(F)F)cc1)C2 | 7.5% |  |  |  |  | 61% |  |
| O=[N+]([O-])c1cn2c(n1)OC[C@@H](OCc1ccc(OC(F)(F)F)cc1)C2 [PRETOMANID] |  |  |  |  | 82% |  |  |
| O=[N+]([O-])c1cn2c(n1)OC[C@H](OCc1ccc(-c3ccc(OC(F)F)cc3)nc1)C2 | 7.9% |  |  |  | 58% | 56% |  |
| O=[N+]([O-])c1cn2c(n1)OC[C@H](Oc1ccc(-c3ccc(F)cc3)nc1)C2 |  |  |  |  | 73% | 59% |  |
| O=[N+]([O-])c1cn2c(n1)OC[C@H](OCc1ccc(-c3ccc(F)cc3)cn1)C2 | 10% | 85% | 77% | 37% | 58% | 66% |  |
| O=[N+]([O-])c1cn2c(n1)OC[C@H](OCc1ccc(-c3ccc(F)cc3F)cn1)C2 | 5.2% |  |  |  | 59% | 57% | C0 [15]: 0.93 µg/mL; AUC(0-t) [7]: 3.95 µg·h/mL; half-life [8]: 0.83 h; Tmax [9]: 0.75 h; half-life [10]: 0.83 h; F [16]: 37%; AUC(0-t) [11]: 0.48 µg·h/mL; clearance [12]: 3.78 L/h/kg; Vd [13]: 4 L/kg; Cmax [14]: 1.9 µg/mL |
| O=[N+]([O-])c1cn2c(n1)OC[C@@H](OCc1ccn(-c3ccc(OC(F)(F)F)cc3)n1)C2 |  |  |  |  | 87% | 67% |  |
| O=[N+]([O-])c1cn2c(n1)OC[C@@H](OCc1csc(-c3ccc(OC(F)(F)F)cc3)n1)C2 |  | 78% | 75% | 43% |  |  |  |
| O=[N+]([O-])c1cn2c(n1)OC[C@H](OCc1ncccc1-c1ccc(OC(F)(F)F)cc1)C2 |  |  |  |  | 8% | 0.2% |  |
| O=[N+]([O-])c1cn2c(n1)OC[C@H](OCc1ccc(-c3ccc(OC(F)(F)F)cc3F)cn1)C2 | 10% | 75% | 79% | 69% | 27% | 40% | C0 [15]: 0.94 µg/mL; Cmax [17]: 32 µg/mL; AUC(0-t) [7]: 26.7 µg·h/mL; half-life [8]: 3.9 h; AUClast [18]: 265 µg·h/mL; Tmax [9]: 2 h; half-life [10]: 3.9 h; half-life [19]: 6.1 h; F [16]: 74%; AUC(0-t) [11]: 1.89 µg·h/mL; Tmax [20]: 3.3 h; clearance [12]: 1.08 L/h/kg; Vd [13]: 4.2 L/kg; Cmax [14]: 4.2 µg/mL |
| O=[N+]([O-])c1cn2c(n1)OC[C@H](OCc1cccc(-c3ccc(F)cc3)n1)C2 |  | 79% | 68% |  |  |  |  |
| O=[N+]([O-])c1cn2c(n1)OC[C@H](OCc1cccnc1-c1ccc(OC(F)(F)F)cc1)C2 | 3% |  |  |  | 35% | 44% |  |
| O=[N+]([O-])c1cn2c(n1)OC[C@@H](OCc1ccc(-c3ccc(OC(F)(F)F)cc3F)cn1)C2 |  | 88% | 84% | 69% |  |  |  |
| O=[N+]([O-])c1cn2c(n1)OC[C@@H](OCc1ccc(-c3ccc(OC(F)F)cc3)cn1)C2 |  | 92% | 88% | 59% |  |  |  |
| O=[N+]([O-])c1cn2c(n1)OC[C@H](OCc1ccc(-c3ccc(OC(F)(F)F)cc3)cn1)C2 | 10% |  |  | 61% | 27% |  | C0 [15]: 0.65 µg/mL; Cmax [17]: 16 µg/mL; AUC(0-t) [7]: 62.7 µg·h/mL; half-life [8]: 6.3 h; AUClast [18]: 211 µg·h/mL; half-life [10]: 5.8 h; half-life [19]: 9.4 h; F [16]: 100%; AUC(0-t) [11]: 1.3 µg·h/mL; Tmax [20]: 4.7 h; clearance [12]: 1.38 L/h/kg; Vd [13]: 8.2 L/kg; Cmax [14]: 5.7 µg/mL |
| O=[N+]([O-])c1cn2c(n1)OC[C@H](OCc1ccc(-c3ccc(OC(F)(F)F)cc3Cl)cn1)C2 | 5.8% | 65% | 81% | 57% | 16% | 27% |  |
| O=[N+]([O-])c1cn2c(n1)OC[C@@H](OCc1ccc(-c3ccc(OC(F)(F)F)cc3Cl)cn1)C2 |  | 73% | 100% | 75% |  |  |  |
| CC1(C)Oc2nc([N+](=O)[O-])cn2CC1OCc1ccc(OC(F)(F)F)cc1 (stereo not given) |  |  |  |  | 92% | 72% |  |

Reference: ChEMBL document CHEMBL4020832, “Development of (6 R)-2-Nitro-6-[4-(trifluoromethoxy)phenoxy]-6,7-dihydro-5 H-imidazo[2,1- b][1,3]oxazine (DNDI-8219): A New Lead for Visceral Leishmaniasis” (J Med Chem, 2018)
